Results: ChEMBL document CHEMBL4145490, “((S)-3-Mercapto-2-methylpropanamido)acetic acid derivatives as metallo-β-lactamase inhibitors: Synthesis, kinetic and crystallographic studies” (Eur J Med Chem, 2018)
Each block holds one compound with its values, some of them ahead of it. The source made the active and inactive calls. The calls are words filed in the database; no cut-off is given here.

Legend:
[1] = Inhibition of N-terminal his-tagged bacterial NDM1 expressed in Escherichia coli BL21(DE3) pLyS cells; set-up: species or system Bacteria
[2] = Inhibition of N-terminal his-tagged bacterial VIM2 (27 to 266 residues) expressed in Escherichia coli BL21(DE3) pLyS cells; set-up: species or system Bacteria
[3] = Inhibition of bacterial NDM1 (1 to 270 residues) expressed in Escherichia coli Transetta (DE3) cells using FC-5 as substrate by fluorescence assay; set-up: species or system Bacteria
[4] = Inhibition of bacterial VIM2 (27 to 266 residues) expressed in Escherichia coli Transetta (DE3) cells using FC-5 as substrate by fluorescence assay; set-up: species or system Bacteria
[5] = organism: Danio rerio; experiment: Toxicity in FLK-1 promoter EGFP transgenic zebrafish embryos assessed as death at 20 uM incubated for 4 to 96 hrs post fertilization by fluorescence microscopic analysis; format: organism-based; settings: in vivo
[6] = system: Escherichia coli; experiment: Potentiation of meropenem induced antibacterial activity against Escherichia coli DH5alpha by measuring meropenem MIC at 500 uM after 16 to 20 hrs by CLSI broth microdilution method (reference value: <0.25 microg/ml); format: functional; settings: DH5[alpha]
Summary of the method: (§1)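 MICs of meropenem against E. coli DH5α carrying a VIM-2-encoding plasmid, and against a control E. coli strain, with meropenem alone or combined with inhibitor at fixed 100, 200 or 500 µM. Fold change is the MIC shift relative to meropenem alone.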

[7] = Inhibition of bacterial VIM2 (27 to 266 residues) expressed in Escherichia coli Transetta (DE3) cells using FC-5 as substrate in presence of 100 uM Zn2+ by fluorescence assay; set-up: species or system Bacteria
Summary of the method: (§2)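 VIM-2 inhibition determined as dose-inhibition curves, with the assay run at added Zn(II) of 0, 1 or 100 µM.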

[8] = organism: Danio rerio; experiment: Toxicity in FLK-1 promoter EGFP transgenic zebrafish embryos assessed as effect on morphology at 20 uM incubated for 4 to 96 hrs post fertilization by fluorescence microscopic analysis; format: organism-based; settings: in vivo
[9] = system: Escherichia coli; experiment: Potentiation of meropenem induced antibacterial activity against Escherichia coli DH5alpha by measuring meropenem MIC at 100 uM after 16 to 20 hrs by CLSI broth microdilution method (reference value: <0.25 microg/ml); format: functional; settings: DH5[alpha]; summary of the method: as §1
[10] = organism: Danio rerio; experiment: Toxicity in FLK-1 promoter EGFP transgenic zebrafish embryos assessed as effect on angiogenesis at 20 uM incubated for 4 to 96 hrs post fertilization by fluorescence microscopic analysis; format: organism-based; settings: in vivo
[11] = target: Metallo-beta-lactamase (Escherichia coli) (UniProt Q5U7L7); experiment: Inhibition of Escherichia coli VIM2 expressed in Escherichia coli DH5alpha assessed as potentiation of meropenem induced antibacterial activity by measuring meropenem MIC at 200 uM after 16 to 20 hrs by CLSI broth microdilution method (reference value: 16 microg/ml); summary of the method: as §1
[12] = system: Bacteria; experiment: Reversible inhibition of bacterial VIM2 (27 to 266 residues) expressed in Escherichia coli Transetta (DE3) cells at 0.14 uM using FC-5 as substrate up to 500 secs by jump dilution assay
Summary of the method: (§3)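 Jump-dilution reversibility test. VIM-2 at 100-fold its activity-assay concentration was preincubated with inhibitor for 30 min at room temperature, then rapidly diluted 100-fold, and enzyme activity was followed.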

[13] = target: Metallo-beta-lactamase (Escherichia coli) (UniProt Q5U7L7); experiment: Inhibition of Escherichia coli VIM2 expressed in Escherichia coli DH5alpha assessed as potentiation of meropenem induced antibacterial activity by measuring meropenem MIC at 500 uM after 16 to 20 hrs by CLSI broth microdilution method (reference value: 16 microg/ml); summary of the method: as §1
[14] = system: HEK-293T; experiment: Cytotoxicity against HEK293T cells assessed as reduction in cell viability at 50 uM after 72 hrs by MTT assay relative to control; format: cell-based; settings: human
[15] = system: Escherichia coli; experiment: Growth inhibition of Escherichia coli DH5alpha expressing Escherichia coli VIM2 after 16 to 20 hrs by CLSI broth microdilution method; format: organism-based, DH5[alpha]; settings: in vivo; summary of the method: as §1
[16] = target: Metallo-beta-lactamase (Escherichia coli) (UniProt Q5U7L7); experiment: Inhibition of Escherichia coli VIM2 expressed in Escherichia coli DH5alpha assessed as potentiation of meropenem induced antibacterial activity by measuring meropenem MIC at 100 uM after 16 to 20 hrs by CLSI broth microdilution method (reference value: 16 microg/ml); summary of the method: as §1
[17] = system: Escherichia coli; experiment: Potentiation of meropenem induced antibacterial activity against Escherichia coli DH5alpha by measuring meropenem MIC at 200 uM after 16 to 20 hrs by CLSI broth microdilution method (reference value: <0.25 microg/ml); format: functional; settings: DH5[alpha]; summary of the method: as §1
[18] = system: Escherichia coli; experiment: Growth inhibition of Escherichia coli DH5alpha after 16 to 20 hrs by CLSI broth microdilution method; format: organism-based, DH5[alpha]; settings: in vivo; summary of the method: as §1
[19] = organism: Danio rerio; experiment: Toxicity in FLK-1 promoter EGFP transgenic zebrafish embryos assessed as limited mobility at 20 uM incubated for 4 to 96 hrs post fertilization by fluorescence microscopic analysis; format: organism-based; settings: in vivo
[20] = target: Metallo-beta-lactamase (Escherichia coli) (UniProt Q5U7L7); experiment: Inhibition of Escherichia coli VIM2 expressed in Escherichia coli DH5alpha assessed as potentiation of meropenem induced antibacterial activity by measuring fold reduction of meropenem MIC after 16 to 20 hrs by CLSI broth microdilution method relative to control; summary of the method: as §1
[21] = Inhibition of bacterial VIM2 (27 to 266 residues) expressed in Escherichia coli Transetta (DE3) cells using FC-5 as substrate in presence of 1 uM Zn2+ by fluorescence assay; set-up: species or system Bacteria; summary of the method: as §2
[22] = system: Bacteria; experiment: Reversible inhibition of bacterial VIM2 (27 to 266 residues) expressed in Escherichia coli Transetta (DE3) cells at 7.5 uM using FC-5 as substrate up to 500 secs by jump dilution assay; summary of the method: as §3
[23] = system: Bacteria; experiment: Reversible inhibition of bacterial VIM2 (27 to 266 residues) expressed in Escherichia coli Transetta (DE3) cells at 0.77 uM using FC-5 as substrate up to 500 secs by jump dilution assay; summary of the method: as §3

SMILES: C[C@H](CS)C(=O)N[C@H](Cc1c[nH]c2ccccc12)C(=O)O
IC50 [1]: 64800 nM
pIC50 [1]: 4.19
IC50 [2]: 50 nM
pIC50 [2]: 7.26

SMILES: C[C@H](CS)C(=O)N[C@H](C(=O)O)c1ccc(F)cc1
IC50 [3]: 11700 nM
pIC50 [3]: 4.93
IC50 [4]: 121 nM
pIC50 [4]: 6.92

SMILES: C[C@H](CS)C(=O)N[C@@H](C(=O)O)c1ccc(O)cc1
Activity [5]: Non-Toxic
MIC [6]: < 0.25 µg/mL
IC50 [7]: 12.3 nM
Activity [8]: Non-Toxic
MIC [9]: < 0.25 µg/mL
Activity [10]: Non-Toxic
MIC [11]: 8 µg/mL
inhibition [12]: inactive
MIC [13]: 4 µg/mL
Activity [14]: 8%
MIC [15]: > 128 µg/mL
MIC [16]: 8 µg/mL
IC50 [3]: 3570 nM
pIC50 [3]: 5.45
MIC [17]: < 0.25 µg/mL
MIC [18]: > 128 µg/mL
Activity [19]: Non-Toxic
fold change (FC) [20]: 2 to 4
IC50 [21]: 14.8 nM
IC50 [4]: 9.57 to 13.7 nM
pIC50 [4]: 7.86

SMILES: C[C@H](CS)C(=O)N1CCC[C@H]1C(=O)O [CAPTOPRIL]
inhibition [22]: Active

SMILES: C[C@H](CS)C(=O)N[C@H](C(=O)O)c1ccc(O)cc1
Activity [5]: Non-Toxic
MIC [6]: < 0.25 µg/mL
inhibition [23]: inactive
IC50 [7]: 66 nM
Activity [8]: Non-Toxic
MIC [9]: < 0.25 µg/mL
Activity [10]: Non-Toxic
MIC [11]: 16 µg/mL
MIC [13]: 8 µg/mL
Activity [14]: Non-Toxic
MIC [15]: > 128 µg/mL
MIC [16]: 16 µg/mL
IC50 [3]: 24000 nM
pIC50 [3]: 4.62
MIC [17]: < 0.25 µg/mL
MIC [18]: > 128 µg/mL
Activity [19]: Non-Toxic
fold change (FC) [20]: 2 to 4
IC50 [21]: 72.9 nM
IC50 [4]: 77 nM
pIC50 [4]: 7.11

SMILES: C[C@H](CS)C(=O)N[C@@H](C(=O)O)c1ccc(F)cc1
IC50 [3]: 5590 nM
pIC50 [3]: 5.25
IC50 [4]: 55 nM
pIC50 [4]: 7.26

SMILES: C[C@H](CS)C(=O)N1CCC[C@@H]1C(=O)O [D-CAPTOPRIL]
IC50 [2]: 4550 nM
pIC50 [2]: 5.34

Next, values leading:

IC50 [3]: 73100 nM
pIC50 [3]: 4.14
IC50 [4]: 276 nM
pIC50 [4]: 6.56
SMILES: C[C@H](CS)C(=O)N[C@H](Cc1ccc(O)cc1)C(=O)O

IC50 [3]: 326000 nM
pIC50 [3]: 3.49
IC50 [4]: 490 nM
pIC50 [4]: 6.31
SMILES: C[C@H](CS)C(=O)N[C@@H](Cc1ccc(O)cc1)C(=O)O

IC50 [3]: 20500 nM
pIC50 [3]: 4.69
IC50 [4]: 57 nM
pIC50 [4]: 7.25
SMILES: C[C@H](CS)C(=O)N[C@@H](C(=O)O)c1ccccc1

IC50 [3]: 233000 nM
pIC50 [3]: 3.63
IC50 [4]: 2850 nM
pIC50 [4]: 5.55
SMILES: C[C@H](CS)C(=O)N[C@@H](Cc1ccccc1)C(=O)O

IC50 [1]: 24800 nM
pIC50 [1]: 4.61
IC50 [2]: 1060 nM
pIC50 [2]: 5.97
SMILES: C[C@H](CS)C(=O)N[C@@H](Cc1c[nH]c2ccccc12)C(=O)O

IC50 [3]: 8770 nM
pIC50 [3]: 5.06
IC50 [4]: 39 nM
pIC50 [4]: 7.41
SMILES: C[C@H](CS)C(=O)N[C@H](C(=O)O)c1ccccc1

IC50 [3]: 7000 nM
pIC50 [3]: 5.16
IC50 [4]: 121 nM
pIC50 [4]: 6.92
SMILES: C[C@H](CS)C(=O)N[C@H](Cc1ccccc1)C(=O)O
